Tests used:
Acetylcholinesterase = Acetylcholinesterase (Electrophorus electricus, UniProt O42275); experiment: Inhibition of Electrophorus electricus AChE using acetylthiocholine iodide as substrate preincubated for 15 mins followed by substrate addition and measured after 4 mins by Ellman's method
[1] = biological target: Acetylcholinesterase (Electrophorus electricus) (UniProt O42275); experiment: Inhibition of Electrophorus electricus AChE at 100 uM using acetylthiocholine iodide as substrate preincubated for 15 mins followed by substrate addition and measured after 4 mins by Ellman's method; settings: time 19.0 min
Cholinesterase [2] = biological target: T1, Cholinesterase (Equus caballus, UniProt P81908); experiment: Inhibition of equine serum BuChE using butyrylthiocholine chloride as substrate preincubated for 15 mins followed by substrate addition and measured after 4 mins by Ellman's method; format: cell-free
[3] = biological target: Cholinesterase (Equus caballus) (UniProt P81908); experiment: Inhibition of equine serum BuChE at 100 uM using butyrylthiocholine chloride as substrate preincubated for 15 mins followed by substrate addition and measured after 4 mins by Ellman's method; format: cell-free
[4] = biological target: Cholinesterase (Equus caballus) (UniProt P81908); experiment: Inhibition of equine serum BuChE at 10 uM using butyrylthiocholine chloride as substrate preincubated for 15 mins followed by substrate addition and measured after 4 mins by Ellman's method; format: cell-free; settings: time 19.0 min
Cholinesterase [5] = biological target: T1, Cholinesterase; experiment: Non-Competitive inhibition of equine serum BuChE using varying concentrations of butyrylthiocholine iodide as substrate by Lineweaver-burk plot analysis; format: cell-free
In short: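 Equine serum BuChE kinetics by the Ellman read-out with butyrylthiocholine at 0.025–2.0 mM. Run without inhibitor and with inhibitor at 0.5 and 1.0 µM. Reciprocal initial rate was plotted against reciprocal substrate concentration (Lineweaver-Burk) to assign the inhibition mode.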

Sequence of Acetylcholinesterase (O42275 whole entry): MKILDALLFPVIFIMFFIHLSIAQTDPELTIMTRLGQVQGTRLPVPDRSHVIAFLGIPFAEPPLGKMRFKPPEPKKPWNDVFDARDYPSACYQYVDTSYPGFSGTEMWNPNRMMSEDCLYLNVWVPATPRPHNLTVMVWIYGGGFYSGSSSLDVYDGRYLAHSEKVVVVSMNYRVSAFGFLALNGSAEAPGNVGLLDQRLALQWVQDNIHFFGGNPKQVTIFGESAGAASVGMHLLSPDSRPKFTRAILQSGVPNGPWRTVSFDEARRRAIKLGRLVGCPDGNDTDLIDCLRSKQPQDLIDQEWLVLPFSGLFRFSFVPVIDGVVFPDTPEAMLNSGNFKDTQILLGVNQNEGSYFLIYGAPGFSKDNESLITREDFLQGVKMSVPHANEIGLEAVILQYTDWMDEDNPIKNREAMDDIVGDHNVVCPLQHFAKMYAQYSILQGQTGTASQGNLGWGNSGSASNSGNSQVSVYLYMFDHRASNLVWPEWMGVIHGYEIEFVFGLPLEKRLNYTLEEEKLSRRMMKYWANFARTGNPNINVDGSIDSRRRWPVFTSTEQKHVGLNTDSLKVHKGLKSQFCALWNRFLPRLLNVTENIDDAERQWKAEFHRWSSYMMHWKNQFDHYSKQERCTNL
Sequence of Acetylcholinesterase (Electrophorus electricus) (O42275 24-633 limits assumed): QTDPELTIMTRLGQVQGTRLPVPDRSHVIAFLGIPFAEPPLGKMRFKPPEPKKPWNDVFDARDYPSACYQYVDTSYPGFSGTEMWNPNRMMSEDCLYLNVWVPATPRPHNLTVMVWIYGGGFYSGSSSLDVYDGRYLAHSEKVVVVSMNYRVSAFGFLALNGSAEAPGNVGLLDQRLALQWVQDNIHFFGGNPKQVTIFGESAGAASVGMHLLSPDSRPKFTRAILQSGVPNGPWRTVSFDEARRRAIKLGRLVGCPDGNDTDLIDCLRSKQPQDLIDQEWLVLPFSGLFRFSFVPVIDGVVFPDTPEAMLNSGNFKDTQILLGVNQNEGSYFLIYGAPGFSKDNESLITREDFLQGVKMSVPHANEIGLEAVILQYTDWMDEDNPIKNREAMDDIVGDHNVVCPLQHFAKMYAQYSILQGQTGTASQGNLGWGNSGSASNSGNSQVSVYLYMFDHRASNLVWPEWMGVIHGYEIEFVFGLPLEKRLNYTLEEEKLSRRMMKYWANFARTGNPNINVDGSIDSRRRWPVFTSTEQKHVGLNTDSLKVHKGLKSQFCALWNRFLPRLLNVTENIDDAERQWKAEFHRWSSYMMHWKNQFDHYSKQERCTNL
Sequence of Cholinesterase (Equus caballus) (P81908 whole entry): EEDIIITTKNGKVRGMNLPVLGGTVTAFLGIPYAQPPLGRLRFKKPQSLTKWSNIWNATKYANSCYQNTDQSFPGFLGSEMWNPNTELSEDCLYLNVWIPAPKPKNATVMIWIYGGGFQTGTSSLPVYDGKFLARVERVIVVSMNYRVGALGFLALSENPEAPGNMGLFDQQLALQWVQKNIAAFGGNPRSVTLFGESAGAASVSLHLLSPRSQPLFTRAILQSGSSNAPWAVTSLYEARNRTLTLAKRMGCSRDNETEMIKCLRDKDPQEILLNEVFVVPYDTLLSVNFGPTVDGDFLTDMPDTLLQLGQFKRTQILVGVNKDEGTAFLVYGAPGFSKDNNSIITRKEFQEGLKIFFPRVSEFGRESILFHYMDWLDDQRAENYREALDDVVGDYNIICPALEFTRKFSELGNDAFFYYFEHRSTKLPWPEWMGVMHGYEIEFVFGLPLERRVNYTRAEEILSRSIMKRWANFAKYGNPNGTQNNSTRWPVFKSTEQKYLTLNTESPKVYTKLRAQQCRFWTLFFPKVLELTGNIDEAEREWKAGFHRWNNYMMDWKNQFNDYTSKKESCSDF
T1 sequence (P81908 whole entry): as above

| Compound | IC50 (Acetylcholinesterase) [µM] | inhibition [1] [%] | IC50 (Cholinesterase [2]) [µM] | inhibition [3] [%] | inhibition [4] [%] | Ki (Cholinesterase [5]) [µM] |
| --- | --- | --- | --- | --- | --- | --- |
| COc1cc(C(=O)N/N=C/c2ccc(OC(=O)N(C)C)c(OC)c2)ccc1O | > 100 | 29.2 | 9.98 | 49.7 | 57.3 |  |
| CN(C)C(=O)Oc1ccc(/C=N/NC(=O)c2cccc(O)c2)cc1 | > 100 | 9.65 | 29.3 | 75.2 | 42.1 |  |
| CN(C)C(=O)Oc1ccccc1/C=N/NC(=O)c1ccc(O)cc1 | > 100 | 11.1 | 0.18 | 80.9 | 76.4 |  |
| COc1cc(C(=O)N/N=C/c2ccccc2OC(=O)N(C)C)ccc1O | > 100 | 24.9 | 0.07 | 77.8 | 73 | 97 |
| CN(C)C(=O)Oc1ccc(/C=N/NC(=O)c2ccc(O)cc2)cc1 | > 100 | 11.7 | > 100 | 31 | 10.4 |  |
| COc1cc(C(=O)N/N=C/c2ccc(OC(=O)N(C)C)cc2)ccc1O | > 100 | 20.1 | 21.9 | 63.9 | 44.6 |  |
| COc1ccc(C(=O)N/N=C/c2ccc(OC(=O)N(C)C)c(OC)c2)cc1OC | > 100 | 24.7 | 2.07 | 78.5 | 74.8 |  |
| CN(C)C(=O)Oc1ccccc1/C=N/NC(=O)c1cccc(O)c1 | > 100 | 18.2 | 0.56 | 82 | 74.9 |  |
| COc1ccc(C(=O)N/N=C/c2ccc(OC(=O)N(C)C)cc2)cc1OC | > 100 | 28.3 | > 100 | 37.8 | 11.4 |  |
| COc1cc(/C=N/NC(=O)c2cccc(O)c2)ccc1OC(=O)N(C)C | > 100 | 19.9 | 7.65 | 62.2 | 50.1 |  |
| COc1ccc(C(=O)N/N=C/c2ccccc2OC(=O)N(C)C)cc1OC | > 100 | 21.9 | 0.31 | 74 | 62.1 |  |
| COc1cc(/C=N/NC(=O)c2ccc(O)cc2)ccc1OC(=O)N(C)C | > 100 | 23.6 | 0.94 | 73.4 | 68.4 |  |

Source: ChEMBL document CHEMBL4680346, “Novel arylcarbamate-N-acylhydrazones derivatives as promising BuChE inhibitors: Design, synthesis, molecular modeling and biological evaluation” (Bioorg Med Chem, 2021)
